# Source: PubChem BioAssay
# M5 antag: human M5 muscarinic receptor antagonists, primary screen, CHO cells, Fluo-8 calcium fluorescence | Muscarinic acetylcholine receptor M5 (Homo sapiens), P08912 | 360,000 compounds, 0.59% hits | inhibition, % at 3 µM | CHO-hM5 cells, ACh EC80 | AID 624040, 2012;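 active = inhibition above a per-plate cutoff, the mean of that plate's test compounds plus 3 SD, cut at about 27% in these data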;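 also: 0% = acetylcholine EC80 with DMSO and 100% = DMSO without agonist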
# CHRM5 agonist: human M5 muscarinic receptor agonists, primary screen, CHO-K1 cells, Fluo-8 calcium fluorescence; Muscarinic acetylcholine receptor M5 (Homo sapiens), P08912; CHO-K1 hM5 cells; 0% DMSO wells, 100% maximal acetylcholine response; activation, % at 3 µM; AID 624037, 2012; 360,000 compounds, 0.19% hits;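 active = activation above the run's mean over test compounds plus 3 SD, cut at about 23% in these data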;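 also: signal is peak over basal fluorescence ratio across the kinetic read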
# CHRM4 PAM: human M4 muscarinic receptor positive allosteric modulators, primary screen, CHO-K1 cells, Fluo-8 calcium fluorescence | Muscarinic acetylcholine receptor M4 (Homo sapiens), P08173 | CHO-K1 hM4/Gqi5, ACh EC20; 0% = ACh EC20, 100% = maximal ACh | activation, % at 3 µM | 360,000 compounds, 0.4% hits;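 active = activation above its plate's cutoff, the mean activation of sample wells plus 3 SD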
# Target sequence (P08173 whole entry, looked up): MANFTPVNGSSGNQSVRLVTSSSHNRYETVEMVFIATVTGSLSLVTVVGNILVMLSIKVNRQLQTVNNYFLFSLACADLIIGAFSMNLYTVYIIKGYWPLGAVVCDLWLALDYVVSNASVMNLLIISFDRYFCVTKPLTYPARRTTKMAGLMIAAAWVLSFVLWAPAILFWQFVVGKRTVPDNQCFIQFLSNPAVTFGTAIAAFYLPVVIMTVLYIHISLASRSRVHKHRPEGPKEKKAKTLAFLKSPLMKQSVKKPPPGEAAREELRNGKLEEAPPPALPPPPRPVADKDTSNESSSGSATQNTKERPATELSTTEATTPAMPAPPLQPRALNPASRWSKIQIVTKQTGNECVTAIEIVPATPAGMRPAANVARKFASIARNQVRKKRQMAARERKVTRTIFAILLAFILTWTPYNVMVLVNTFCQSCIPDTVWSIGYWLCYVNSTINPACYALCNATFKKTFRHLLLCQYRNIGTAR
# CHRM4 agonist: human M4 muscarinic receptor agonists, primary screen, CHO-K1 cells, Fluo-8 calcium fluorescence | CHO-K1 hM4/Gqi5; vehicle 0%, full acetylcholine response 100% | activation, % at 3 µM | 360,000 compounds, 0.14% hits | AID 624127, 2012;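 active = activation above the run mean over all test wells plus 3 SD, cut at about 32% in these data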;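 also: peak over basal fluorescence ratio per well then scaled between controls; 0% = DMSO wells and 100% = acetylcholine at EC100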
# M5 PAM: human M5 muscarinic receptor positive allosteric modulators, primary screen, CHO-K1 cells, Fluo-8 calcium fluorescence | 360,000 compounds, 0.3% hits | activation, % at 3 µM | Muscarinic acetylcholine receptor M5 (Homo sapiens), P08912 | CHO-K1 hM5, ACh EC20 PAM; 0% = ACh EC20, 100% = ACh EC100;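 active = activation above the run cutoff, the mean activation of all test compounds plus 3 SD, cut at about 18% in these data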
#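 System: CHO-K1 cell line with stable human muscarinic M5 receptor expression | Also added: EC20 acetylcholine as agonist stimulus | Compound: One concentration, 3 µM final (nominal) | Timing: Fluo-8 loading 80 min at 37 °C plus 30 min room temperature | Measured by: Fluo-8 calcium dye fluorescence, kinetic read | Read-out basis: % activation, ACh-normalized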
# M4 antag: human M4 muscarinic receptor antagonists, primary screen, CHO cells, Fluo-8 calcium fluorescence; Muscarinic acetylcholine receptor M4 (Homo sapiens), P08173; inhibition, % at 3 µM; CHO-hM4 cells, ACh EC80; AID 624125, 2012; 360,000 compounds, 0.73% hits;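 active = inhibition above its plate's cutoff, the mean inhibition of sample wells plus 3 SD, cut at about 27% in these data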;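 also: 0% = acetylcholine EC80 with DMSO and 100% = DMSO without agonist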
# Numbers without * were called inactive; ! = not active in a repeat. Most compounds without a hit are left out; they make up all but 1.9% or so of the library.
SMILES,M5 antag,CHRM5 agonist,CHRM4 PAM,CHRM4 agonist,M5 PAM,M4 antag
c1ccc2cc(N3CCCCC3)ccc2c1,-1.8,0.6,10.9,0.9,8.4,-6.4
O=C(Cc1ccccc1F)NC1CCCN(Cc2ccc(Cl)cc2)C1 (stereo not drawn),2.9,-4.2,-6.2,-0.6,2.5,-7.0
CN1C(=O)c2ccccc2Sc2ccc(NC(=O)NC3CC3)cc21,16.5,2.7,8.8,2.9,37.9*,-18.7
CCN(CC)C(=O)C1=C(C)N(Cc2ccc(C(C)(C)C)cc2)C(=O)C(CC(=O)NC2CCCC2)C1 (stereo not drawn),-2.3,-1.7,4.3,2.9,5.2,-16.1
COc1ccc(NC(=O)Nc2ccc3c(c2)N(C)C(=O)CS3)cc1Cl,31.1*,8.6,-14.6,21.6,-23.5,17.4
CCOc1ccc(NS(=O)(=O)c2ccc(C(=O)NCC(c3ccco3)N3CCCC3)cc2)cc1 (stereo not drawn),6.5,12.3,-0.8,34.0*,4.7,-15.2
COc1cccc(C2SCC(=O)N2c2ccc(Cl)cc2)c1OC (stereo not drawn),27.6*,-7.8,-35.5,-3.1,-19.7,59.1*
Cc1cccc2cc(-c3ccccc3)c(-c3ccccc3)c[n+]12,11.6,-5.9,-34.4,0.5,-14.3,37.7*
COc1cc(/C=N/N2C(=O)CSC2=S)cc(Br)c1O,10.0,55.7*,-30.4,69.4*,-21.3,8.5
COC(=O)c1sc(NC(=S)NC(=O)c2cccc(Br)c2)nc1C,-2.3,7.9,-0.2,-0.1,12.1,3.0
Cc1cnc(CNC(=O)c2ccc3sc([C@@H]4O[C@H](CO)[C@H](O)[C@H](O)[C@H]4O)nc3c2)cn1,1.6,-0.7,-3.5,-0.4,-2.5,6.9
COc1ccccc1Nc1nc(N)nc(CN2CCN(Cc3ccccc3)CC2)n1,4.3,-1.1,-3.8,0.1,-4.2,11.3
O=C(CN1CCOCCOCCOCC1)Nc1ccccc1,10.8,1.8,5.4,2.0,-4.5,2.0
CCN1CCN(C(=O)c2cc3c(OC)c(OC)c(OC)cc3[nH]2)CC1,23.9,-2.5,-18.8,0.0,-6.0,61.2*
O=C(NCCCO)c1nnc(Cc2c(F)cccc2Cl)o1,-6.7,6.4,29.2*,1.0,12.1,-8.3
COc1ccccc1N(CCC#N)C(=S)Nc1ccc(S(=O)(=O)N2CCOCC2)cc1,19.9,-0.9,-0.9,0.8,2.1,-2.8
NC(=O)c1nsc(C(=O)N(c2ccc3c(c2)OCO3)C(C(=O)NCC2CCCO2)c2ccc(F)cc2)c1N (stereo not drawn),22.2,0.9,23.5*,15.1,18.8*,20.1
CCN(CC)CCNC(Cc1ccccc1)c1cccc(OC)c1 (stereo not drawn),6.4,-10.6,0.7,1.2,-7.8,-0.6
O=C(/C=C/c1ccc(F)cc1)NC(=S)NNC(=O)[C@H]1C[C@@H]1c1ccccc1,28.9*,13.3,-8.7,53.1*,-13.1,8.4
COc1ccc(NC(=O)CSc2nnc(NC(=O)c3ccc(S(=O)(=O)N4CCOCC4)cc3)s2)cc1,15.5,7.4,5.1,0.8,23.0*,22.9
CCCNC(=O)C1(C)CCN(C(=O)c2cc(F)cc(F)c2)C1 (stereo not drawn),6.2,2.1,-1.8,1.4,-6.0,1.8
O=c1c(Cl)c(Cl)cnn1Cc1nnc(-c2ccccc2Br)o1,100.5*,80.3*,-24.5,119.6*,-21.1,98.9*
CCOc1ccccc1Oc1c(C)oc2c(CN3CCN(CCO)CC3)c(O)ccc2c1=O,-6.0,0.7,2.2,1.4,9.9,-4.9
c1ccc(Nc2nc(N3CCOCC3)nc(N3CCOCC3)n2)cc1,16.9,-2.5,31.3*,0.7,5.3,3.2
O=C(NC1CC1)C1CCN(C2CCN(C(=O)/C=C/c3cccs3)CC2)CC1,29.3*,-1.7,-2.6,2.6,28.4*,0.0
CCCCNc1c(-c2ccc(OC)c(SC(C)CC)c2)nc2ccc(C)cn12 (stereo not drawn),13.8,1.3,-3.9,16.1,-29.7,31.1*!
